The record followed here is ChEMBL document CHEMBL1148721 (J Med Chem, 2007).

A short description of test [1]: Agonist activity at GABAC rho 1 receptor expressed in tsA-201 cells by FMP assay. The class given is functional, cell-based. The note with it: Homo sapiens, tsA201.
Test [2] is described as follows: Agonist activity at GABAC rho 1 receptor S168T mutant expressed in tsA-201 cells by FMP assay. Format: functional, cell-based. The note with it: Homo sapiens, tsA201.
The nature of test [3]: Displacement of [3H]muscimol from GABAA receptor in rat brain membrane. The class given is cell membranes. A digest of the protocol: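 Native GABAA receptor affinity was measured by [3H]muscimol binding to rat brain membranes. Ki was calculated from pKi; ≥3 experiments in duplicate.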
Background: Loss of bound radioactivity is the signal in a displacement assay; it reports binding, not function.

A short description of test [4]: Agonist activity at human GABAC rho 1 receptor expressed in HEK293 cells by FMP assay relative to GABA. The class given is functional. The method in brief:
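Stable human ρ1 HEK293 clone kept in 1 mg/mL G-418 and plated on poly-D-lysine plates for 16-24 h. Dye loading for 30 min at 37 °C in HBSS + 20 mM HEPES pH 7.4. Emission at 560 nm (excitation 530 nm) recorded before and up to 1 min after agonist. Concentration-response curves built from maximal responses; Rmax given as % of GABA; duplicates, ≥3 experiments.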

The nature of test [5]: Agonist activity at GABAC rho 1 receptor expressed in tsA-201 cells by FMP assay relative to GABA. The class given is functional, Homo sapiens. A digest of the protocol: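 Human ρ1 (WT) transiently expressed in tsA-201 cells via Polyfect, plated on poly-D-lysine plates 16-24 h post-transfection and assayed next day. Cells loaded with membrane potential dye in HBSS + 20 mM HEPES pH 7.4, 30 min at 37 °C. Fluorescence read (ex 530/em 560 nm) before and up to 1 min after agonist addition. Rmax expressed as % of GABA maximal response; ≥3 experiments in duplicate.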

Test [6] is described as follows: Agonist activity at human GABAC rho 1 receptor expressed in HEK293 cells by FMP assay. The note with it: for EC50: Homo sapiens, HEK293. The class given is functional, cell-based.
The nature of test [7]: Agonist activity at GABAC rho 1 receptor S168T mutant expressed in tsA-201 cells by FMP assay relative to GABA. Format: functional, Homo sapiens. The method in brief:
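tsA-201 cells transiently transfected with human ρ1 Ser168Thr cDNA, plated on poly-D-lysine after 16-24 h and assayed the next day. Cells loaded with membrane potential dye in HBSS/20 mM HEPES pH 7.4 for 30 min at 37 °C. Fluorescence (ex 530/em 560 nm) read up to 1 min after agonist addition. Rmax given as % of GABA maximum at the same receptor; duplicates, at least three experiments.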

Test [8] can be described thus: Agonist activity at human GABA alpha-1-beta-2-gamma-2s receptor expressed in Xenopus oocytes by two electrode voltage-clamp assay. The note with it: Oocyte. Format: functional, cell-based.
Test [9] is described as follows: Agonist activity at human GABAC rho 1 receptor expressed in HEK293 cells by Whole-cell patch-clamp technique relative to GABA. The class given is functional. A digest of the protocol: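 HEK293 cells cotransfected with human ρ1 plus GFP (Targefect) and recorded 20-72 h later by whole-cell patch clamp at -60 mV, 20-22 °C. Bath solution: 140 mM NaCl, HEPES, pH 7.35. Agonists applied by gravity-fed multibarrel perfusion. Hill equation fitted to obtain EC50, nH and Imax; maximal response as % of GABA; ≥5 cells.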
On the technique in general: In patch-clamp work, channel activity is measured electrically.

Test [10] is described as follows: Agonist activity at rat GABA alpha-1-T129S-beta-2-gamma-2 receptor mutant expressed in HEK293 cells by Whole-cell patch-clamp technique relative to GABA. Format: functional. The method in brief: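 Rat α1(Thr129Ser) with β2 and γ2S (1:1:2) transiently co-transfected with a GFP plasmid into HEK293 cells; whole-cell patch-clamp 20-72 h after transfection at 20-22 °C, clamp usually -60 mV, extracellular solution pH 7.35. Agonist applied by perfusion pipette. Hill-equation fit gives EC50 and Imax; maximal response as % of GABA maximum; at least five cells.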

Test [11] can be described thus: Antagonist activity at human GABAc rho 1 receptor expressed in HEK293 cells by FMP assay. Format: functional, cell-based. The method in brief:
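Stable HEK293 line expressing human ρ1 (selected under G-418). Antagonist included with the loading dye in HBSS/20 mM HEPES pH 7.4 for 30 min at 37 °C, then agonist added. Fluorescence (ex 530/em 560 nm) read up to 1 min. Ki from inhibition curves by the Cheng-Prusoff relation using agonist concentration and EC50; duplicates, at least three experiments.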

Test [12] has as its target GABA A receptor alpha-1/beta-2/gamma-2 (Rattus norvegicus). Nature of the test: Agonist activity at GABA alpha-1-beta-2-gamma-2 receptor expressed in HEK293 cells by Whole-cell patch-clamp technique.
A short description of the next test: cells. The note with it: HEK293. The class given is functional, cell-based.
A short description of test [13]: Agonist activity at human GABAC rho 1 receptor expressed in HEK293 cells by Whole-cell patch-clamp technique. The class given is functional, cell-based.

Bounds are passed on as bounds.

Usually EC50 stands for the concentration at which the effect is half-maximal. One may read the Ki as a dissociation constant, usually derived from enzyme kinetics or from competition with a known ligand. As for `O=C(O)Cc1[nH]cnc1-c1ccc(F)cc1`, the EC50 in [1] (read-out: EC50) was 330 µM; in test [1] (read-out: Log EC50 (converted)) it was 316 µM; in test [2] (read-out: EC50), more than 3000 µM; in test [6] it was 210 µM. In test [3], this molecule registered a Ki of more than 100 µM. Further, the RUmax is 115% in [4] and 94% in [5].

With `NCc1cc(O)no1` [MUSCIMOL], the 50% effective concentration (EC50) was 0.62 µM in test [1] (read-out: EC50); 0.631 µM in test [1] (read-out: Log EC50 (converted)); 24 µM in [2] (read-out: EC50); 25.1 µM in test [2] (read-out: Log EC50 (converted)); 2.2 µM in test [6]. The RUmax in test [4] is recorded as 101%; in [7], 96%; in test [5], 104%.

Molecule `Cc1nc(CC(=O)O)c[nH]1` returned an inhibition constant Ki in test [3] of more than 100 µM. The EC50 in [6] was more than 1000 µM.

Regarding `O=C(O)Cc1[nH]c(Cl)nc1-c1ccccc1`, the inhibitory constant (Ki) in test [3] is more than 100 µM. The molecule also came in with an EC50 in [6] of more than 1000 µM.

Take `Cc1ccc(-c2nc[nH]c2CC(=O)O)cc1`: the EC50 in test [1] (read-out: EC50) was 220 µM; in test [1] (read-out: Log EC50 (converted)) it was 200 µM; in test [2] (read-out: EC50), more than 3000 µM; in [6], 240 µM. This molecule showed a Ki in test [3] of more than 100 µM. The RUmax in test [4] was determined as 111%; in test [5], 127%.

Consider `O=C(O)Cc1[nH]cnc1I`, for which the Ki in test [3] was more than 100 µM. The molecule also showed a concentration giving a half-maximal response (EC50) in [6] of more than 1000 µM.

On to `CC1N=C(CC(=O)O)C(c2ccccc2)=N1` (stereo unspecified), for which the inhibition constant Ki in [3] was more than 100 µM. The half-maximal effective concentration (EC50) in [8] and in test [6] was more than 1000 µM in each case.

In test [3], `Cc1ccccc1-c1nc[nH]c1CC(=O)O` had a Ki of more than 100 µM. In addition, in test [6], the EC50 is more than 1000 µM.

For the molecule `NCCCC(=O)O` [GAMMA-AMINOBUTYRIC ACID], the RUmax in test [4], in test [7], in test [9], in test [5] and in test [10] was 100% each time.

`CP(=O)(O)C1=CCNCC1`: the Ki in test [6] (hek293) was 1.3 µM.

With `Oc1noc2c1CCNC2` [GABOXADOL], in test [11], the Ki was 100 µM and the “Log Ki” value is -4.

In turn, `O=C(O)Cc1c[nH]c(Cl)n1` displayed an inhibition constant Ki in [3] of more than 100 µM. Moreover, the EC50 in test [8] is more than 1000 µM.

Regarding `Cc1cccc(-c2nc[nH]c2CC(=O)O)c1`, the inhibition constant (Ki) in [3] was more than 100 µM. The same molecule gave an EC50 in [6] of more than 1000 µM.

For `O=C(O)C1=CCNCC1` [ISOGUVACINE], in test [4], the RUmax was 97%. The same molecule came in with an EC50 in test [6] of 67 µM.

`O=C(O)Cc1c[nH]c(-c2ccccc2)n1` showed a Ki in test [3] of more than 100 µM. The EC50 in [6] was more than 1000 µM.

Consider `Cc1[nH]cnc1CC(=O)O`, for which the EC50 was more than 1000 µM in test [12]; 11 µM in test [1] (read-out: EC50); 10 µM in test [1] (read-out: Log EC50 (converted)); more than 1000 µM in [2] (read-out: EC50); more than 1000 µM in test [8]; more than 1000 µM in the test “cells” (read-out: EC50). Further, the half-maximal effective concentration (EC50) in test [13] (read-out: EC50) was 31 µM; in test [13] (read-out: Log EC50 (converted)) it was 31.6 µM; in test [6] it was 22 µM. In addition, the inhibitory constant (Ki) in test [3] was 67 µM. Also, in test [3], the “Log Ki” value is reported as -4.2. Also, the RUmax was 95% in test [4], 66% in test [9] and 106% in test [5].

Turning to `O=C(O)Cc1c[nH]cn1` [IMIDAZOLE ACETIC ACID], the EC50 in [1] (read-out: EC50) is 5.5 µM; in test [1] (read-out: Log EC50 (converted)), 5.01 µM; in test [2] (read-out: EC50), 100 µM; in the test “cells” (read-out: EC50), 20 µM; in the test “cells” (read-out: Log EC50 (converted)) it was 20 µM; in test [13] (read-out: EC50) it was 5.5 µM. The half-maximal effective concentration (EC50) in [13] (read-out: Log EC50 (converted)) was 5.5 µM; in test [6] it was 13 µM. In addition, in test [3], the affinity corresponds to a Ki of 0.65 µM. In addition, the “Log Ki” value in [3] is given as -6.2. The RUmax turned out to be 32% in test [4]; 10% in test [7]; 7.5% in test [9]; 37% in [5]; 39% in [10].

For `O=C(O)Cc1[nH]cnc1-c1ccccc1`, the EC50 in test [1] (read-out: EC50) was 140 µM; in test [1] (read-out: Log EC50 (converted)), 158 µM; in test [2] (read-out: EC50), more than 3000 µM; in test [8], more than 1000 µM; in test [6] it was 420 µM. In test [3], this molecule returned an inhibition constant (Ki) of more than 100 µM. Further, the RUmax is reported as 98% in [4] and 131% in test [5].
